Screening data from PubChem.
Sampled rows, rich in hits. Any-hit rate of the full collection: about 2.5%.
HGIII-sPLA2 inh = human group III sPLA2 inhibitors, primary screen, biochemical, QFRET, BODIPY PC-A2 liposome substrate; QFRET BODIPY PC-A2 liposome hydrolysis, fluorescence; inhibition, % at 12.2 µM; hit rate 0.56% among 370,000;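 active means inhibition above mean plus 3 SD of compounds lying within the high and low control bounds, cut at about 19% in these data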;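 further: 0% = median of test compound wells and 100% = no enzyme DMSO wells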
Target sequence (Q9NZ20 whole entry, looked up): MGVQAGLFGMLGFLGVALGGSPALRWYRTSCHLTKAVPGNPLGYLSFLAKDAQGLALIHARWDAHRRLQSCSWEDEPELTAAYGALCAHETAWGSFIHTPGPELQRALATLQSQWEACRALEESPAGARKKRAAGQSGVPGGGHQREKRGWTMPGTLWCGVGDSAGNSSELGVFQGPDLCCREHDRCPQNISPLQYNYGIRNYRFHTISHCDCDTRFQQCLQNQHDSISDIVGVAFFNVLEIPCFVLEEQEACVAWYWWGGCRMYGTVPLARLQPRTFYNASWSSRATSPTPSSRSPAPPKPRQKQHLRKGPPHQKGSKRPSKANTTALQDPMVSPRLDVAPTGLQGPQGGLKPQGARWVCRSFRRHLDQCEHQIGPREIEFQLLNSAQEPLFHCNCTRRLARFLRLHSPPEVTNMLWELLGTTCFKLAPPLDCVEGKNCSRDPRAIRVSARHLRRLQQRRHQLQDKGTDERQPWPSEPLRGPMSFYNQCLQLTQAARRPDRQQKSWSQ
Granule exo inh = LAMP-1 surface exposure blockers, TALL-104 cells – cell-based, flow cytometry, MLPCN library, primary screen. TALL-104 LAMP-1 surface exposure; cells stimulated with thapsigargin and PMA. inhibition, % at 10 µM. hit rate 0.66% among 360,000;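 active means inhibition above about 55%, limit read from the data; inconclusive means no clear call, values can overlap the other calls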
Bfl-1 A1 inh = caspase 3/7 activation in MEF A1-2A-BIM cells, primary screen, A1 inhibitor project, cell-based, luminescence, HTS; Caspase-Glo 3/7 luminescence, 3 h; percent of clofoctol response, vehicle zero; caspase activation, % (no concentration beside the values); hit rate 0.066% among 330,000;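 active means over half of replicate activation scores above 10%, or exactly half above 10 with the replicate mean above 10; inconclusive means replicate mean below 10 yet half the replicates above 10; inactive means over half of replicates below 10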
MC4R ag barr = MC4R agonists recruiting beta-arrestin, primary screen, cell-based, luminescence, agonist arm of biased-ligand search. Melanocortin receptor 4 (Homo sapiens), P32245. U2OS MC4R beta-arrestin complementation; percent of melanotan II response, DMSO zero. activation, % at 8.9 µM. hit rate 0.98% among 360,000. AID 540308, 2011;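 active means activation above a per-plate cutoff, the mean activation of sample wells on that plate plus 3 SD, cut at about 8% in these data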
MC4R antagonist = MC4R antagonists of cAMP signaling, primary screen, cell-based, TR-FRET, antagonist arm of biased-ligand search | hit rate 0.48% among 360,000 | MC4R-expressing cells, MTII-stimulated cAMP, LANCE TR-FRET | Melanocortin receptor 4 (Homo sapiens), P32245 | inhibition, % at 6.5 µM;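 active means inhibition above its plate's cutoff, the mean of tested wells on that plate plus 3 SD, cut at about 29% in these data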;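 further: 0% = Melanotan II alone and 100% = Melanotan II plus saturating MCL0020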
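Material: U2OS-MC4R stable cell line | Reagent: Melanotan II challenge after compound preincubation | Doses: One concentration, 6.5 µM nominal | Incubation: 30-min compound preincubation, 1-h Melanotan II challenge, 1-h detection, room temperature | Signal: TR-FRET cAMP assay | Replicates: One well per compound, no replicates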
NTR1 ag = agonists of human NTR1, primary screen, imaging, U2OS cells, beta-arrestin-GFP, high content | Neurotensin receptor type 1 (Homo sapiens), P30989 | NTR1-U2OS beta-arrestin-GFP spot imaging, agonist mode | activation, % at 20 µM | hit rate 0.17% among 330,000 | AID 493036, 2011;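 active means activation at or above 40% of the spot to cytoplasm intensity ratio, with at least 20 cells analyzed; inconclusive means wells under 20 cells, flagged as cytotoxic or low count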;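 further: 0% = DMSO without peptide and 100% = 100 nM NTR1 peptide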
* = called active by the depositor; u = inconclusive; x = no result shown.

SMILES | HGIII-sPLA2 inh | Granule exo inh | Bfl-1 A1 inh | MC4R ag barr | MC4R antagonist | NTR1 ag
COc1cc(/C=C(/C#N)C(=O)c2c(C)[nH]c3ccccc23)ccc1OCC#N | -11 | 57* | 0 | 0 | -6 | 4
COc1ccc(-c2nnc3sc(COc4ccc(C)cc4)nn23)cc1 | 1 | 4 | -1 | 7 | 29* | 1
Oc1ccccc1C1=Nc2ccccc2N=C(c2ccco2)C1 | -7 | 0 | 0 | 8.5* | 1 | 3
O=C(CSc1nnc(Nc2ccccc2F)s1)NC1CC1 | 3 | 1 | -5 | -1 | 2 | 5
Cc1ccc(CSc2ccc(S(=O)(=O)N3CCOCC3)cn2)cc1 | 2 | 4 | 0 | 0 | 1 | -1
CCOc1ccc(NC(=O)/C(C#N)=C\c2ccc(N3CCCC3)c(C)c2)cc1 | 0 | 5 | x | 13* | 0 | x
C/C(CCc1oc2c(Br)cc(Br)cc2c1-c1ccc(C)o1)=N\O | -28 | 83* | 0 | 0 | 6 | 7
COC(=O)[C@]12C[C@H](CC(=O)NCc3ccc(C)o3)C(=O)N(Cc3ccc(Cl)cc3Cl)C1=C[C@H](C1CCCC1)O[C@@H]2C | -16 | x | x | x | x | x
COc1cc(-c2nc3ccc4ccccc4c3c3c2CCC3)cc(OC)c1O | -33 | 6 | 0 | 5 | 20 | 18
O=C1C=CC(=O)N1c1ccccc1N1C(=O)C=CC1=O | 1 | 5 | x | -4 | 37* | x
COc1ccc(C(=O)C2(C(=O)NCc3ccccc3)CC(c3ccccc3C(F)(F)F)=NO2)cc1 (stereo not given) | -8 | x | x | x | x | x
COC(=O)C[C@@H]1CC[C@@H](NS(=O)(=O)c2ccccc2OC)[C@@H](CO)O1 | 10 | 2 | x | x | x | x
O=C(NCCc1ccccc1)c1ccc(Sc2ccccc2Cl)c([N+](=O)[O-])c1 | 1 | x | x | x | x | x
Cc1ccccc1-c1nc(S(=O)(=O)c2ccc(Br)cc2)c(NCc2cccnc2)o1 | -28 | 76* | 0 | -3 | 6 | 7
COc1ccccc1C(=O)NC(=S)Nc1ccc(Cc2ccncc2)cc1 | -1 | 11 | -3 | 13* | 15 | 4
N#CCC(CNc1ncc(C(F)(F)F)cc1Cl)OC(=O)c1cccc([N+](=O)[O-])c1 (stereo not given) | -17 | 4 | 0 | 9.1* | -1 | 4
Cc1ccc(C(O)P(=O)(OCCC(C)C)c2ccc(N(C)C)cc2)cc1 (stereo not given) | -4 | 60* | 0 | 6 | 15 | 3
Cc1ccccc1-n1c(-c2ccoc2C)n[nH]c1=S | 4 | -5 | 0 | -2 | 8 | -1
O=C1c2[nH]nc(-c3ccccc3O)c2C(c2ccccc2)N1Cc1ccco1 (stereo not given) | -20 | -1 | 0 | 9.2* | -5 | 2
CCCCCCCCN1CCS(=O)(=O)N(Cc2ccc(C(F)(F)F)cc2)C(C(=O)OC)C1 (stereo not given) | 3 | x | x | x | x | x
Cc1noc(C)c1CSCC(=O)N(C)CC(=O)Nc1ccc(Cl)c(Cl)c1 | -13 | 10 | 9.7* | -3 | -1 | 0
Cc1ccc2nc(NC(=O)CSCc3ccccc3)sc2c1 | -4 | -4 | -1 | 8.9* | -5 | 2
Cc1cc(C)nc(N(C#N)CCOc2ccc(Cl)cc2)n1 | -8 | 77* | 0 | 6 | -10 | 0
O=C(CSc1ncnc2ccccc12)Nc1ccc2c(c1)OCCO2 | 2 | -2 | 0 | -3 | 4 | 0
O=C(N[C@H](Cc1ccccc1)C(=O)NCc1ccco1)[C@H]1O[C@@H](n2ccc(=O)[nH]c2=O)[C@H](O)[C@@H]1O | 2 | x | x | x | x | x
Cc1nc(N/N=C/c2ccccc2)nc(N(C)c2ccccc2)c1[N+](=O)[O-] | -1 | 4 | 0 | 10* | 4 | 2
